According to the M2OR odorant receptor database:

Assays:
Settings in all cases: stereoisomer not certain
[1] = target: T1, UniProt Q8VGZ2
T1 sequence (whole entry): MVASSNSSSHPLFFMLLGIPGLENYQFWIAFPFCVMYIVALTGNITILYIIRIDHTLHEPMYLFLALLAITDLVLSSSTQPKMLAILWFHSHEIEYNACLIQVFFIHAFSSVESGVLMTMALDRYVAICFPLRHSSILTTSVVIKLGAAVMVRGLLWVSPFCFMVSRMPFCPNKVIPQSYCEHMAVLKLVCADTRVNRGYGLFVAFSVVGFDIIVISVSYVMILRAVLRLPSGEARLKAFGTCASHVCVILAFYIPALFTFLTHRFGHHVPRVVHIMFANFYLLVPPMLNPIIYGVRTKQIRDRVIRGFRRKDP
Procedure, shortened: (§1)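 Each receptor–molecule pair is labelled responsive or non-responsive (inactive) according to whether the original authors judged the measured signal statistically different from baseline. The data were taken from the main text and supplementary material of published papers and checked for typos and inconsistencies. Assay methods differed by source, with transient luciferase assays in mammalian cell lines being common.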

[2] = target: T2, UniProt Q8VGZ7
T2 sequence (whole entry): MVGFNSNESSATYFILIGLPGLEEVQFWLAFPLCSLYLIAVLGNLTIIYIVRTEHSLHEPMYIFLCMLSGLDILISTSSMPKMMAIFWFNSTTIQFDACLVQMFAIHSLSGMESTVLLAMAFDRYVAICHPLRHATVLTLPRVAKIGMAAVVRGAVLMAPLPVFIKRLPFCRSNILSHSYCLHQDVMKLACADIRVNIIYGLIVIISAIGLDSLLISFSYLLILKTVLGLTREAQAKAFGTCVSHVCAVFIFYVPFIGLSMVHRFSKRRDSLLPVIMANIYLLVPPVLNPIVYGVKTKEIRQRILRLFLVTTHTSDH
Procedure, shortened: as §1

[3] = target: T3, UniProt Q8VH16
T3 sequence (whole entry): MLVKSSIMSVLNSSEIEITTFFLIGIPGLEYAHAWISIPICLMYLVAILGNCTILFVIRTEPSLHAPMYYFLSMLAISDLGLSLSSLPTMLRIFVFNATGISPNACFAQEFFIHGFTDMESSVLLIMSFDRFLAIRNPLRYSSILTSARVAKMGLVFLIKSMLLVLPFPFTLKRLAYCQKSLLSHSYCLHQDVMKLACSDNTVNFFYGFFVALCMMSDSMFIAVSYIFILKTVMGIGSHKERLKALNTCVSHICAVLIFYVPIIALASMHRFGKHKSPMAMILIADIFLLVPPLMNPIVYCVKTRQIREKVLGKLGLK
Procedure, shortened: as §1

[4] = target: T4, UniProt Q8VH20
T4 sequence (whole entry): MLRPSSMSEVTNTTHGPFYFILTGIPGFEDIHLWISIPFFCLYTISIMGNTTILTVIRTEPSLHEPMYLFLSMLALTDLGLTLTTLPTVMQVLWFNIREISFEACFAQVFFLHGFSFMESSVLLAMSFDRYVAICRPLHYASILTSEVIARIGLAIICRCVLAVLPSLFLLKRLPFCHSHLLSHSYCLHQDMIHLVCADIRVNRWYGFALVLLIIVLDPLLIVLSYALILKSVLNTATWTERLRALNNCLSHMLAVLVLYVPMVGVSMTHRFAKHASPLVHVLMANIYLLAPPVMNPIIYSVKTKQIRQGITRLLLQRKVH
Procedure, shortened: as §1

[5] = target: T5, UniProt Q8VH21
T5 sequence (whole entry): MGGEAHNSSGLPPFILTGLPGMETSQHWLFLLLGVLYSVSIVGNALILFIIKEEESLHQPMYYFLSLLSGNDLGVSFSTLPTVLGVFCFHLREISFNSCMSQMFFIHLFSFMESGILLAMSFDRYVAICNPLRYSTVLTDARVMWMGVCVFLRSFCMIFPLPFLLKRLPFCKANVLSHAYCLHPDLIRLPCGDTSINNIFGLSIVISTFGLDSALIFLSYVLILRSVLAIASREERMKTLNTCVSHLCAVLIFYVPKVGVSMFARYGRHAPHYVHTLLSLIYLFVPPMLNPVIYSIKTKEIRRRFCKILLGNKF
Procedure, shortened: as §1

[6] = target: T6, UniProt Q924H8
T6 sequence (whole entry): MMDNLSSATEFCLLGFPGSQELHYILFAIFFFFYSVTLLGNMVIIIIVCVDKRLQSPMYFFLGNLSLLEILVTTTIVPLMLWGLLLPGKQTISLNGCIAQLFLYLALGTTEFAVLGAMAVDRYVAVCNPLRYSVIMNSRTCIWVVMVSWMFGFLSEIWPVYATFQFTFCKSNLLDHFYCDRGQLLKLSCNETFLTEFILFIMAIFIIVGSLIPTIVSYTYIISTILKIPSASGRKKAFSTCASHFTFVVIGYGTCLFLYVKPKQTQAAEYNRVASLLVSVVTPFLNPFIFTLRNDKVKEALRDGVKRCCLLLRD
Procedure, shortened: as §1

[7] = target: T7, UniProt Q8VH18
T7 sequence (whole entry): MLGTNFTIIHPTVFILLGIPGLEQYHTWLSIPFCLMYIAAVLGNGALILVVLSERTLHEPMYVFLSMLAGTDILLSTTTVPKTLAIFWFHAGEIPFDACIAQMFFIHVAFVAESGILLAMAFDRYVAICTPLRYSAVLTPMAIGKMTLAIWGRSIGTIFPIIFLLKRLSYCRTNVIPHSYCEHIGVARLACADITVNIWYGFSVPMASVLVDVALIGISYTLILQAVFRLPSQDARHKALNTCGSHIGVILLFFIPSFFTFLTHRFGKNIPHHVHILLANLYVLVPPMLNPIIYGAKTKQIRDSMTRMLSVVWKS
Procedure, shortened: as §1

[8] = target: T8, UniProt Q9WU94
T8 sequence (whole entry): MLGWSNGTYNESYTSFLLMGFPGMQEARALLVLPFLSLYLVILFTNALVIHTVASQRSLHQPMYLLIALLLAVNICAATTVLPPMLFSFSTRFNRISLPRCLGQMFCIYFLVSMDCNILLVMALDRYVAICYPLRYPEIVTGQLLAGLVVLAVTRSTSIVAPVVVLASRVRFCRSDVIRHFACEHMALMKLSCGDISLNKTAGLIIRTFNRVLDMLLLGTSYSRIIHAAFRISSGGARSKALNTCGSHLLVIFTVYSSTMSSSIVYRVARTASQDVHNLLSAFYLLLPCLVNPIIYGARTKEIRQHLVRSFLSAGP
Procedure, shortened: as §1

[9] = target: T9, UniProt Q920P2
T9 sequence (whole entry): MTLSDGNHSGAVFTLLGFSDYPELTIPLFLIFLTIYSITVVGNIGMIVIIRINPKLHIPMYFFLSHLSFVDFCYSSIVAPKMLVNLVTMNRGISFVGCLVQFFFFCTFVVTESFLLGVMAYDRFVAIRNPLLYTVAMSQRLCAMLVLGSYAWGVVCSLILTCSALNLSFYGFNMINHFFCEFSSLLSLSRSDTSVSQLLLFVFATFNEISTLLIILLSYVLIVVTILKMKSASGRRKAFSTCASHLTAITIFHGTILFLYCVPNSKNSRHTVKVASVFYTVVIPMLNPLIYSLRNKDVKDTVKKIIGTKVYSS
Procedure, shortened: as §1

[10] = target: UniProt Q9EQB5
Chain of UniProt Q9EQB5 (Q9EQB5 as listed by the source): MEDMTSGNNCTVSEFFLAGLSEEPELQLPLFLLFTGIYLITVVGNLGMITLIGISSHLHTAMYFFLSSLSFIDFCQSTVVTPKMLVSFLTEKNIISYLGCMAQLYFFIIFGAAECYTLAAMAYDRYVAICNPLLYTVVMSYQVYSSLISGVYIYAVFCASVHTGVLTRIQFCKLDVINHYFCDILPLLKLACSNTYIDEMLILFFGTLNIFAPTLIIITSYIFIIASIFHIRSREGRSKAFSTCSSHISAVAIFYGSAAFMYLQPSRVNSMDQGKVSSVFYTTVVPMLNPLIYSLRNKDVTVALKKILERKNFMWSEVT
Procedure, shortened: as §1

Measured: odorant receptor agonist call

O=C(O)C1CCC1
active: [5]
inactive: [1] | [2] | [3] | [4] | [6]

C=C1C2CCC(C2)C1(C)C (stereo not given)
inactive: [1] | [2] | [3] | [4] | [5] | [6]

CC(=O)OCc1ccc2c(c1)OCO2
inactive: [1] | [2] | [3] | [4] | [5] | [6]

C=CC(=O)CCCCC
inactive: [1] | [2] | [3] | [4] | [5] | [6]

CCN(CC)CC
inactive: [1] | [2] | [3] | [4] | [5] | [6]

C1CCOCC1
inactive: [1] | [2] | [3] | [4] | [5] | [6]

Cc1ccc(C(C)C)c(O)c1
inactive: [1] | [2] | [3] | [4] | [5] | [6]

CCSSCC
inactive: [1] | [2] | [3] | [4] | [5] | [6]

Cc1ccccc1OC(=O)C(C)C
inactive: [1] | [2] | [3] | [4] | [5] | [6]

COc1cnccn1
inactive: [1] | [2] | [3] | [4] | [5] | [6]

CCCCCC(C=O)=Cc1ccccc1
inactive: [1] | [2] | [3] | [4] | [5] | [6]

CC=C(C)C=O
active: [5]
inactive: [1] | [2] | [3] | [4] | [6]

COc1nccnc1C(C)C
inactive: [1] | [2] | [3] | [4] | [5] | [6]

CCCCCCCCCCOC(C)=O
inactive: [1] | [2] | [3] | [4] | [5] | [6]

Cc1occc1SSc1ccoc1C
inactive: [1] | [2] | [3] | [4] | [5] | [6]

CCC=CCCCCC=O
active: [4]
inactive: [1] | [2] | [3] | [5] | [6]

CNc1ccccc1C(=O)OC
inactive: [1] | [2] | [3] | [4] | [5] | [6]

O=C(OCc1ccccc1)c1ccccc1O
inactive: [1] | [2] | [3] | [4] | [5] | [6]

CCCCCCC=CC=O
inactive: [1] | [2] | [3] | [4] | [5] | [6]

C=CC(=C)CCC=C(C)C
inactive: [1] | [2] | [3] | [4] | [5] | [6]

CCCCOC(=O)CCC
inactive: [7] | [8]

CC(C=O)Cc1ccc(C(C)(C)C)cc1 (stereo not given)
inactive: [9]

COc1cc(C=O)cc(OC)c1O
inactive: [9]

CC1CCCCCCCCCCCCC(=O)C1 (stereo not given)
inactive: [10]
